Source: ChEMBL document CHEMBL5136969, “A niclosamide-tobramycin hybrid adjuvant potentiates cefiderocol against P. aeruginosa” (2021)
Active and inactive are the calls of the source.

How the values were obtained:
Klebsiella pneumoniae [1] = experiment: Antibacterial activity against Klebsiella pneumoniae KP113254 assessed as potentiation of cefiderocol antibacterial activity by measuring FIC after 18 hrs by microbroth dilution method; type: functional
Method in brief: (§1)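 Checkerboard in MHB. Cefiderocol was 2-fold serially diluted along one axis and the adjuvant along the other. Inoculum was prepared from 0.5 McFarland saline suspensions diluted 1:50 in MHB, giving about 5 × 10^5 CFU/mL final. Plates ran 18 h at 37 °C, with turbidity confirmed at 590 nm. FIC = combination MIC ÷ MIC alone for each agent, and FIC index = sum of both. Interpretation: ≤0.5 synergy, >0.5–4 additive, >4 antagonism.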

Pseudomonas aeruginosa [2] = experiment: Potentiation of cefiderocol-induced antibiotic activity against […] Pseudomonas aeruginosa PAO1 assessed as MIC fold reduction at 8 ug/ml after 18 hrs by microbroth dilution method; type: functional, organism-based; details: dose 8.0 µg/ml
Method in brief: (§2)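 Initial screen in MHB using a fixed 8 μg mL−1 of adjuvant combined with each antibiotic under 2-fold dilution. Broth microdilution used about 5 × 10^5 CFU/mL at 37 °C for 18 h, with visible turbidity read and confirmed at 590 nm. Fold-potentiation = antibiotic MIC alone ÷ antibiotic MIC with adjuvant.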

Pseudomonas aeruginosa [3] = experiment: Antibacterial activity against MDR clinical isolate Pseudomonas aeruginosa PA259 assessed as potentiation of cefiderocol antibacterial activity by measuring FIC index after 18 hrs by microbroth dilution method; type: functional; method in brief: as §1
Escherichia coli [4] = experiment: Potentiation of trimethoprim-induced antibiotic activity against Escherichia coli ATCC 25922 assessed as MIC fold reduction at 8 ug/ml after 18 hrs by microbroth dilution method; type: functional; details: dose 8 µg/ml
Pseudomonas aeruginosa [5] = experiment: Antibacterial activity against colistin-resistant clinical isolate Pseudomonas aeruginosa PA101243 assessed as reduction in bacterial growth by measuring FIC index after 18 hrs by microbroth dilution method; type: functional
Method in brief: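 Checkerboard in MHB (iron-replete, not iron-depleted CAMHB). Cefiderocol was 2-fold serially diluted along one axis and the adjuvant along the other. Inoculum was 0.5 McFarland diluted 1:50, about 5 × 10^5 CFU/mL final. Incubation was 18 h at 37 °C, with turbidity read visually and confirmed at 590 nm. FIC was the MIC in combination over the MIC alone for each agent, and the FIC index was their sum. Cut-offs were ≤0.5 synergy, >0.5–4 additive, >4 antagonism.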

Acinetobacter baumannii [6] = experiment: Antibacterial activity against Acinetobacter baumannii AB031 assessed as potentiation of cefiderocol antibacterial activity by measuring FIC after 18 hrs by microbroth dilution method; type: functional
Method in brief: (§3)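 Checkerboard in Mueller-Hinton broth: cefiderocol 2-fold diluted on one axis, adjuvant 2-fold on the other. Overnight cultures were adjusted to 0.5 McFarland in saline, diluted 1:50 in MHB, and inoculated at about 5 × 10^5 CFU/mL. Incubation was 18 h at 37 °C. Turbidity was read visually and confirmed at 590 nm. FIC index = FIC of antibiotic + FIC of adjuvant; ≤0.5 synergy, >4 antagonism.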

Escherichia coli [7] = experiment: Potentiation of novobiocin-induced antibiotic activity against Escherichia coli ATCC 25922 assessed as MIC fold reduction at 8 ug/ml after 18 hrs by microbroth dilution method; type: functional; details: dose 8 µg/ml
Pseudomonas aeruginosa [8] = experiment: Potentiation of ceftazidime-induced antibiotic activity against MDR clinical isolate Pseudomonas aeruginosa PA260 assessed as MIC fold reduction at 8 ug/ml after 18 hrs by microbroth dilution method; type: functional, organism-based; details: dose 8.0 µg/ml
Method in brief: (§4)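 Adjuvant held at a fixed 8 μg/mL while the antibiotic was 2-fold serially diluted in Mueller-Hinton broth (MHB), per CLSI microbroth dilution. Overnight cultures were adjusted in saline to 0.5 McFarland, then diluted 1:50 in MHB to about 5 × 10^5 CFU/mL final, and incubated 18 h at 37 °C. MIC was the lowest concentration with no visible turbidity, confirmed at 590 nm. Fold potentiation = MIC alone / MIC with adjuvant.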

Pseudomonas aeruginosa [9] = experiment: Potentiation of piperacilin-induced antibiotic activity against Pseudomonas aeruginosa PAO1 assessed as MIC fold reduction at 8 ug/ml after 18 hrs by microbroth dilution method; type: functional; details: dose 8 µg/ml
Escherichia coli [10] = experiment: Antibacterial activity against Escherichia coli 94474 assessed as potentiation of cefiderocol antibacterial activity by measuring FIC after 18 hrs by microbroth dilution method; type: functional; method in brief: as §3
Pseudomonas aeruginosa [11] = experiment: Potentiation of ceftazidime-induced antibiotic activity against Pseudomonas aeruginosa PAO1 assessed as MIC fold reduction at 8 ug/ml after 18 hrs by microbroth dilution method; type: functional; details: dose 8 µg/ml; method in brief: as §4
Pseudomonas aeruginosa [12] = experiment: Potentiation of ceftolozane-induced antibiotic activity against MDR clinical isolate Pseudomonas aeruginosa PA264 assessed as MIC fold reduction at 8 ug/ml after 18 hrs by microbroth dilution method; type: functional, organism-based; details: dose 8.0 µg/ml; method in brief: as §4
Acinetobacter baumannii [13] = experiment: Potentiation of chloamphenicol-induced antibiotic activity against Acinetobacter baumannii ATCC 17978 assessed as MIC fold reduction at 8 ug/ml after 18 hrs by microbroth dilution method; type: functional; details: dose 8 µg/ml; method in brief: as §4
Escherichia coli [14] = experiment: Potentiation of cindamycin-induced antibiotic activity against Escherichia coli ATCC 25922 assessed as MIC fold reduction at 8 ug/ml after 18 hrs by microbroth dilution method; type: functional; details: dose 8 µg/ml; method in brief: as §4
Pseudomonas aeruginosa [15] = experiment: Potentiation of moxifloxacin-induced antibiotic activity against Pseudomonas aeruginosa PA260 assessed as MIC fold reduction in ID-CAMHB condition at 8 ug/ml after 18 hrs by microbroth dilution method; type: functional, organism-based; details: dose 8.0 µg/ml
Pseudomonas aeruginosa [16] = experiment: Potentiation of ceftolozane-induced antibiotic activity against MDR clinical isolate Pseudomonas aeruginosa PA260 assessed as MIC fold reduction at 8 ug/ml after 18 hrs by microbroth dilution method; type: functional, organism-based; details: dose 8.0 µg/ml; method in brief: as §4
Pseudomonas aeruginosa [17] = experiment: Potentiation of cefotaxime-induced antibiotic activity against MDR clinical isolate Pseudomonas aeruginosa PA260 assessed as MIC fold reduction at 8 ug/ml after 18 hrs by microbroth dilution method; type: functional, organism-based; details: dose 8.0 µg/ml; method in brief: as §2
Enterobacter cloacae = experiment: Antibacterial activity against Enterobacter cloacae 121187 assessed as reduction in bacterial growth after 18 hrs in presence of cefiderocol by microbroth dilution method; type: functional; method in brief: as §3
Klebsiella pneumoniae [18] = experiment: Antibacterial activity against Klebsiella pneumoniae KP113250 assessed as reduction in bacterial growth after 18 hrs in presence of cefiderocol by microbroth dilution method; type: functional; method in brief: as §3
Pseudomonas aeruginosa [19] = experiment: Antibacterial activity against MDR clinical isolate Pseudomonas aeruginosa PA86052 assessed as reduction in bacterial growth after 18 hrs in presence of cefiderocol by microbroth dilution method; type: functional; method in brief: as §1
Escherichia coli [20] = experiment: Potentiation of niclosamide-induced antibiotic activity against Escherichia coli ATCC 25922 assessed as MIC fold reduction at 8 ug/ml after 18 hrs by microbroth dilution method; type: functional; details: dose 8 µg/ml
Acinetobacter baumannii [21] = experiment: Potentiation of moxifloxacin-induced antibiotic activity against Acinetobacter baumannii ATCC 17978 assessed as MIC fold reduction at 8 ug/ml after 18 hrs by microbroth dilution method; type: functional; details: dose 8 µg/ml; method in brief: as §4
Klebsiella pneumoniae [22] = experiment: Antibacterial activity against Klebsiella pneumoniae KP116381 assessed as reduction in bacterial growth after 18 hrs in presence of cefiderocol by microbroth dilution method; type: functional; method in brief: as §1
Escherichia coli [23] = experiment: Antibacterial activity against Escherichia coli ATCC 25922 assessed as potentiation of cefiderocol antibacterial activity by measuring FIC after 18 hrs by microbroth dilution method; type: functional; method in brief: as §3
Pseudomonas aeruginosa [24] = experiment: Potentiation of doxycycline-induced antibiotic activity against Pseudomonas aeruginosa PAO1 assessed as MIC fold reduction at 8 ug/ml after 18 hrs by microbroth dilution method; type: functional; details: dose 8 µg/ml; method in brief: as §4

NC[C@H]1O[C@H](O[C@H]2[C@H](OCCCCc3cn(-c4ccc(NC(=O)c5cc(Cl)ccc5O)cc4)nn3)[C@@H](O[C@H]3O[C@H](CO)[C@@H](O)[C@H](N)[C@H]3O)[C@H](N)C[C@@H]2N)[C@H](N)C[C@@H]1O
FIC (Klebsiella pneumoniae [1]): 0.5 | Activity (Pseudomonas aeruginosa [2]): Active | FIC (Pseudomonas aeruginosa [3]): 0.031 | fold change (FC) (Escherichia coli [4]): 4 | FIC (Pseudomonas aeruginosa [5]): 0.125 | FIC (Acinetobacter baumannii [6]): 0.5 | fold change (FC) (Escherichia coli [7]): 4 | Activity (Pseudomonas aeruginosa [8]): Active | fold change (FC) (Pseudomonas aeruginosa [9]): 4 | FIC (Escherichia coli [10]): 0.25 | fold change (FC) (Pseudomonas aeruginosa [11]): 4 | Activity (Pseudomonas aeruginosa [12]): Active | fold change (FC) (Acinetobacter baumannii [13]): 4 | fold change (FC) (Escherichia coli [14]): 4 | Activity (Pseudomonas aeruginosa [15]): Active | Activity (Pseudomonas aeruginosa [16]): Active | Activity (Pseudomonas aeruginosa [17]): Active | MIC (Enterobacter cloacae): 0.25 mg/L | MIC (Klebsiella pneumoniae [18]): 4 mg/L | MIC (Pseudomonas aeruginosa [19]): 0.25 mg/L | fold change (FC) (Escherichia coli [20]): 4 | fold change (FC) (Acinetobacter baumannii [21]): 4 | MIC (Klebsiella pneumoniae [22]): 0.25 mg/L | FIC (Escherichia coli [23]): 0.5 | fold change (FC) (Pseudomonas aeruginosa [24]): 4
